In ChEMBL document CHEMBL4477155, “Simplified Bryostatin Analogues Protect Cells from Chikungunya Virus-Induced Cell Death” (J Nat Prod, 2016):

Assays:
[1] = Cytotoxicity against African green monkey BGM cells assessed as reduction in cell viability after 5 days by MTS/PMS based microscopic analysis; settings: chlorocebus aethiops
Procedure, shortened: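 Uninfected BGM cells (2.5 × 10^4 cells/well, adhered overnight) exposed to compound dilution series in MEM with 2% FBS at 37 °C, 5% CO2; metabolic activity read by MTS/PMS, with microscopic check of monolayer morphology. CC50 = concentration reducing overall metabolic activity by 50%, by logarithmic interpolation.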

[2] = test system: Chikungunya virus; assay: Antiviral activity against Chikungunya virus Indian Ocean 899 infected in African green monkey BGM cells assessed as inhibition of virus-induced cytopathic effect after 5 days by MTS/PMS based […] analysis; assay type: functional, organism-based; settings: Indian Ocean 899, BGM, 120 h

SMILES	CC50 at 120 h [1] [µM]	EC50 [2] [µM]
CCC/C=C/C=C/C(=O)O[C@H]1/C(=C/C(=O)OC)C[C@H]2C[C@H]([C@@H](C)O)OC(=O)C[C@H](O)C[C@@H]3C[C@H](O)C(C)(C)[C@](O)(C[C@@H]4C/C(=C/C(=O)OC)C[C@H](/C=C/C(C)(C)[C@]1(O)O2)O4)O3	> 96	> 96
C=C1C[C@H]2C[C@@H]3O[C@@H](CCC3(C)C)C[C@@H](O)CC(=O)O[C@@H](CO)C[C@@H]3C/C(=C\C(=O)OC)[C@H](OC(=O)CCCCCCC)[C@@](O)(O3)C(C)(C)/C=C/[C@@H](C1)O2	–	0.35
CCC/C=C/C=C/C(=O)O[C@H]1/C(=C/C(=O)OC)C[C@H]2C[C@H]([C@@H](C)O)OC(=O)C[C@H](O)C[C@@H]3C[C@H](OC(C)=O)C(C)(C)[C@](O)(C[C@@H]4C/C(=C/C(=O)OC)C[C@H](/C=C/C(C)(C)[C@]1(O)O2)O4)O3 [BRYOSTATIN 1]	–	> 96
